Key:
[1] = test system: Rattus norvegicus; assay: Dose inhibiting conditioned avoidance response in rats after oral administration; format: functional
Summary of the method: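 Each test day, 30 predrug avoidance trials in the morning; in the afternoon, oral compound or vehicle, then 30 more trials starting 120 min later. Predrug and postdrug avoidances compared by repeated-measures ANOVA with Newman-Keuls test; ID50 from linear regression of dose-response data.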

[2] = test system: Rattus norvegicus; assay: Dose inducing catalepsy in rats after oral administration; format: functional
Summary of the method: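 Oral dose of compound or vehicle; rats tested 120 and 180 min later with forepaws on a horizontal bar (9 mm diameter, 10 cm high). Latency to climb down recorded, 90 s maximum, score averaged over two trials; 20 s mean immobility was the catalepsy criterion. ED20s dose extrapolated by linear regression.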

[3] = molecular target: T1, Adrenergic receptor alpha-1 (Rattus norvegicus, UniProt P15823+P23944+P43140); assay: Displacement of [3H]prazosin from rat brain Alpha-1 adrenergic receptor
T1 sequence (P15823 whole entry): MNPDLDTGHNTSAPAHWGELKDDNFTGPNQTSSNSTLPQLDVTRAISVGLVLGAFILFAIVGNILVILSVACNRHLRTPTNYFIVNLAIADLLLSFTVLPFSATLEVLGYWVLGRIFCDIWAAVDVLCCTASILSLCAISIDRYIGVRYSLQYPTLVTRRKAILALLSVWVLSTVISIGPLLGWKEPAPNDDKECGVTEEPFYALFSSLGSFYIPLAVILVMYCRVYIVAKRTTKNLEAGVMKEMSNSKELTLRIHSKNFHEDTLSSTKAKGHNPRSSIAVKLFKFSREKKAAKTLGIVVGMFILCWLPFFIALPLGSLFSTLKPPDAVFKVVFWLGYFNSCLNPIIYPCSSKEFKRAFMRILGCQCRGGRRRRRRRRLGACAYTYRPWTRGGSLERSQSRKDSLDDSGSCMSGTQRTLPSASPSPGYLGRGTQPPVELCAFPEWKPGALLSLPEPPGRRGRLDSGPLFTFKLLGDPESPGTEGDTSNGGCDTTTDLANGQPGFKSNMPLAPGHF
T1 sequence (P23944 whole entry): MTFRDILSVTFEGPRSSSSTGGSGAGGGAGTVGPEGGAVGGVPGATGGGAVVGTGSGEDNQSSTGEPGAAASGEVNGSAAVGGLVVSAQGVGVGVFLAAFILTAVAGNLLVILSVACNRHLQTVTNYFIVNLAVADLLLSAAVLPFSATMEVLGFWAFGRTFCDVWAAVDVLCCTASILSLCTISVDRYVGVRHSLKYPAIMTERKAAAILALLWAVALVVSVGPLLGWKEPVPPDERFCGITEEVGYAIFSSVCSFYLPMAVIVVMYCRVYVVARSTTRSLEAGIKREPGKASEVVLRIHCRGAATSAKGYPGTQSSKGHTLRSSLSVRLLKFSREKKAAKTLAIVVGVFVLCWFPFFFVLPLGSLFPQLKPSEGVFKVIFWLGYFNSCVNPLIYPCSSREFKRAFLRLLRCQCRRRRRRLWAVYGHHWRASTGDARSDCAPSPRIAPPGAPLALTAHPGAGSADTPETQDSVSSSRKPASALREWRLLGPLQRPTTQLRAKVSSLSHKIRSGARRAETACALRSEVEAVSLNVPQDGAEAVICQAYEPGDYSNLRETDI
T1 sequence (P43140 whole entry): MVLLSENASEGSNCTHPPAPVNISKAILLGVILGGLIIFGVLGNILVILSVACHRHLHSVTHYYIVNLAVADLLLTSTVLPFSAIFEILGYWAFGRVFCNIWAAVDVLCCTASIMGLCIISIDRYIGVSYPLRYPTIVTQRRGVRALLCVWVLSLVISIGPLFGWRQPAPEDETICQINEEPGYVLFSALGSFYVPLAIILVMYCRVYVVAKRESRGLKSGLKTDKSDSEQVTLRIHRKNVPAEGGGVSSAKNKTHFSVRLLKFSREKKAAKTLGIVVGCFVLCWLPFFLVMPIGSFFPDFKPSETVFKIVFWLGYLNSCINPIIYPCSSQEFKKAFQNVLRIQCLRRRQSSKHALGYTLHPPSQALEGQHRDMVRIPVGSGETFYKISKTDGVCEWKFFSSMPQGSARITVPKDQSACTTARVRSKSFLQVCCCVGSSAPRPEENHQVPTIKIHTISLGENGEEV

[4] = molecular target: T1, Adrenergic receptor alpha-1; assay: Displacement of [3H]prazosin from Alpha-1 adrenergic receptor in rat brain; format: tissue-based
[5] = test system: Rattus norvegicus; assay: Dose (administered orally) inhibiting apomorphine-induced stereotypy in rats; format: functional; details: po
Summary of the method: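 Rats dosed orally with vehicle or compound and observed in clear cages; apomorphine HCl 0.75 mg/kg sc given 3 h later. Stereotypy rated blind on a 0–4 scale starting 10 min after apomorphine, every 10 min, five ratings in all.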

[6] = test system: Rattus norvegicus; assay: Dose (administered orally) inhibiting amphetamine-induced locomotor behavior in rats; format: functional; details: po
[7] = test system: Rattus norvegicus; assay: Dose (administered orally) inhibiting spontaneous locomotor behavior in rats; format: functional; details: po
Summary of the method: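 At the start of the 12 h dark cycle, rats were dosed orally with vehicle or compound and placed at once in unfamiliar activity chambers. Horizontal locomotion recorded over 4 h.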

Row | SMILES | Log Ki [3] | Ki [4] | ED50 [1] | ED50 [2] | ED50 [5] | ED50 [6] | ED50 [7]
1 | Oc1nc2ccc(CCN3CCN(c4nsc5ccccc45)CC3)cc2s1 | -8.63 | 2.3 nM | 12.3 mg/kg | > 56 mg/kg | 23.8 mg/kg | 2.7 mg/kg | 2.7 mg/kg
2 | Oc1nc2ccc(CCN3CCN(c4nsc5ccccc45)CC3)cc2o1 | -8.38 | 4.2 nM | 17.8 mg/kg | > 32 mg/kg | 21.6 mg/kg | 4.2 mg/kg | 9.8 mg/kg
3 | O=C1Cc2cc(CCN3CCN(c4nsc5ccccc45)CC3)ccc2N1 | -8.52 | 3 nM | 6.7 mg/kg | 18.8 mg/kg | 8.4 mg/kg | 1.4 mg/kg | 8.5 mg/kg
4 | CC1(C)C(=O)Nc2ccc(CCN3CCN(c4nsc5ccccc45)CC3)cc21 | -8.68 | 2.1 nM | 2.6 mg/kg | 17.8 mg/kg | 10 mg/kg | 2.3 mg/kg | 10.7 mg/kg
5 | CN1CCN(C2=Nc3cc(Cl)ccc3Nc3ccccc32)CC1 [CLOZAPINE] | – | – | > 17.8 mg/kg | > 32 mg/kg | > 32 mg/kg | 12.8 mg/kg | 8.18 mg/kg
6 | O=C(CCCN1CCC(O)(c2ccc(Cl)cc2)CC1)c1ccc(F)cc1 [HALOPERIDOL] | – | – | 0.93 mg/kg | 0.79 mg/kg | 0.25 mg/kg | 0.14 mg/kg | 0.68 mg/kg
7 | Cc1nc2n(c(=O)c1CCN1CCC(c3noc4cc(F)ccc34)CC1)CCCC2 [RISPERIDONE] | – | – | 1.6 mg/kg | 5.7 mg/kg | 1.8 mg/kg | 0.44 mg/kg | 1.2 mg/kg

More lines, main results first:

Row | Log Ki [3] | Ki [4] | SMILES | ED50 [1] | ED50 [2] | ED50 [5] | ED50 [6] | ED50 [7]
8 | -8.35 | 4.5 nM | CCN1C(=O)Cc2cc(CCN3CCN(c4nsc5ccccc45)CC3)ccc21 | 1.8 mg/kg | 10 mg/kg | 4.7 mg/kg | 1.1 mg/kg | 2.1 mg/kg
9 | -8.19 | 6.5 nM | O=C1Cc2cc(CCN3CCN(c4nsc5ccccc45)CC3)c(F)cc2N1 | 9 mg/kg | 17.8 mg/kg | 9.1 mg/kg | 1 mg/kg | 3.1 mg/kg
10 | -8.29 | 5.1 nM | O=C1Nc2ccc(CCN3CCN(c4nsc5ccccc45)CC3)cc2C12CCCC2 | – | 32 mg/kg | 9 mg/kg | 5.8 mg/kg | –
11 | -8.83 | 1.5 nM | O=C1CC2(CCCC2)CC(=O)N1CCCCN1CCN(c2nsc3ccccc23)CC1 [TIOSPIRONE] | 11.7 mg/kg | 20.1 mg/kg | 18.8 mg/kg | 4.8 mg/kg | 15.5 mg/kg
12 | -7.98 | 11 nM | O=C1Cc2cc(CCN3CCN(c4nsc5ccccc45)CC3)c(Cl)cc2N1 [ZIPRASIDONE] | 2.6 mg/kg | 12.1 mg/kg | 2.4 mg/kg | 1.5 mg/kg | 8.9 mg/kg

Reference: ChEMBL document CHEMBL1129280, “3-Benzisothiazolylpiperazine derivatives as potential atypical antipsychotic agents” (J Med Chem, 1996)
